Data reported in ChEMBL document CHEMBL5131563, “Accelerated Identification of Cell Active KRAS Inhibitory Macrocyclic Peptides using Mixture Libraries and Automated Ligand Identification System (ALIS) Technology” (J Med Chem, 2022).
*1 amine or outer side, *2 acyl side, *3 side chain or, on linkers, in order; H or OH if unused. Where a SMILES comes first, the peptide text is derived from it. Bridges are numbered along the chain shown (N, C = ends). [ ]: non-standard residue; d: D form. X1 = O=C([C@@H]1[C@H](c2ccccc2)CCN1[*:1])[*:2]; Pro(3R-Ph) = O=C(O)[C@H]1NCC[C@@H]1c1ccccc1; Bip = N[C@@H](Cc1ccc(-c2ccccc2)cc1)C(=O)O; Lys(N3) = [N-]=[N+]=NCCCC[C@H](N)C(=O)O; hPhe = N[C@@H](CCc1ccccc1)C(=O)O; hLeu = CC(C)CC[C@H](N)C(=O)O; Nva = CCC[C@H](N)C(=O)O

How the values were obtained:
[1] = Stability in human HeLa cell homogenate assessed as half life by LC-MS/MS analysis; type: ADME, cell-based
How it was run: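 HeLa cells suspended at 1 × 10^6 cells/mL, probe-sonicated on ice until homogeneous, stored frozen at –20 °C. Peptides incubated with homogenate (1 × 10^6 cells/mL equivalent); peptide loss over time quantified by LC-MS/MS to derive t1/2.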

GTPase KRas [2] = molecular target: T1, GTPase KRas (Homo sapiens, UniProt P01116, G12D); assay: Inhibition of KRAS in human ASPC1 cells harboring KRAS G12D mutant assessed as inhibition of ERK phosphorylation incubated for 2 hrs by AlphaScreen-based […] assay; type: cell-based
How it was run: (§1)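 AsPC-1 cells (KRAS G12D) were seeded at 15 000 cells/well in phenol-red-free RPMI with 10% FBS and 25 mM HEPES, then incubated overnight at 37 °C and 5% CO2. Medium was switched to serum-free before dosing. Cells were given a dose–response titration for 2 or 18 h at 37 °C, washed and lysed with protease inhibitors. Phospho-ERK and total ERK were read by AlphaScreen SureFire multiplex, using the pERK/total ERK ratio. Curves were fit with a 4-parameter logistic.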

HeLa [3] = assay: Cell permeability in human HeLa cells transfected with NanoLuc-HaloTag vector incubated for 18 hrs followed by treated with NanoBret618-azide ligand by NanoClick assay; type: ADME, cell-based
GTPase KRas [4] = molecular target: T1, GTPase KRas; assay: Inhibition of KRAS in human ASPC1 cells harboring KRAS G12D mutant assessed as inhibition of ERK phosphorylation incubated for 18 hrs by AlphaScreen-based […] assay; type: cell-based; how it was run: as §1
GTPase KRas [5] = molecular target: T1, GTPase KRas; assay: Inhibition of recombinant biotinylated KRAS G12D mutant (unknown origin) assessed as inhibition of SOS-catalyzed nucleotide exchange preincubated for 60 mins followed by addition of human SOS protein and unlabeled GTP and measured after 60 mins by TR-FRET analysis
How it was run: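 Biotinylated KRAS G12D was treated in EDTA buffer (1 h, RT), then loaded at 90 nM with 900 nM Bodipy-GDP and 15 nM Tb-streptavidin in Mg2+ buffer, HEPES pH 7.5 (6 h, RT). It was used at 1.5 nM assay solution with a 10-point, 3-fold DMSO compound series for 60 min at RT. A solution of 120 nM human SOS plus GTP was added for 60 min. The read-out was TR-FRET at 520/495 nm, normalized to DMSO and saturating-inhibitor controls, with a 4-parameter fit.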

HeLa [6] = assay: Cell permeability in human HeLa cells transfected with NanoLuc-HaloTag vector incubated for 4 hrs followed by treated with NanoBret618-azide ligand by NanoClick assay; type: ADME, cell-based

T1 sequence (P01116 whole entry G12D): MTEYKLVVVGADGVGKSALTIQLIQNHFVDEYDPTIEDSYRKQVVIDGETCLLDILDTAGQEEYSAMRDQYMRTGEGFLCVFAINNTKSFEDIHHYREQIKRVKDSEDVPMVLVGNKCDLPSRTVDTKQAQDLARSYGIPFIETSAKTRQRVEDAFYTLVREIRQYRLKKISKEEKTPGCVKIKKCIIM

Compound	IC50 (GTPase KRas [2]) [µM]	EC50 (HeLa [3]) [µM]	IC50 (GTPase KRas [4]) [µM]	EC50 (HeLa [6]) [µM]	half-life [1] [h]	IC50 (GTPase KRas [5]) [µM]
CCC[C@@H]1NC(=O)[C@H](CCc2ccccc2)NC(=O)[C@H](CC(C)C)NC(=O)[C@@H]2CCCN2C(=O)[C@@H](NC(=O)[C@H](CCCNC(=N)N)NC(=O)[C@H](CCCNC(=N)N)NC(C)=O)CSSC[C@@H](C(=O)N[C@@H](CCCNC(=N)N)C(=O)N[C@@H](CCCNC(=N)N)C(N)=O)NC(=O)[C@H](C(C)C)NC(=O)[C@@H]2CCCN2C(=O)[C@H](CC(=O)O)NC(=O)[C@H](Cc2ccc(O)cc2)NC(=O)[C@H](CO)NC1=O (Ac-RRCPL[hPhe][Nva]SYDPVCRR-NH2; disulfide 3-13)					0.25	> 11.1
CC(=O)N[C@@H](CCCNC(=N)N)C(=O)N[C@@H](CCCNC(=N)N)C(=O)N[C@H]1CSSC[C@@H](C(=O)N[C@@H](CCCNC(=N)N)C(=O)N[C@@H](CCCNC(=N)N)C(N)=O)NC(=O)[C@H](C(C)C)NC(=O)[C@@H]2CCCN2C(=O)[C@H](CC(=O)O)NC(=O)[C@H](Cc2ccc(O)cc2)NC(=O)[C@H](CO)NC(=O)[C@H](CCC(C)C)NC(=O)[C@H](CCc2ccccc2)NC(=O)[C@H](CC(C)C)NC(=O)[C@@H]2CCCN2C1=O (Ac-RRCPL[hPhe][hLeu]SYDPVCRR-NH2; disulfide 3-13)					0.233	> 11.1
CC[C@H](C)[C@@H]1NC(=O)[C@H](Cc2ccc(-c3ccccc3)cc2)NC(=O)[C@H](CC(C)C)NC(=O)[C@@H]2[C@H](c3ccccc3)CCN2C(=O)[C@@H](NC(=O)[C@H](CCCNC(=N)N)NC(=O)[C@H](CCCNC(=N)N)NC(C)=O)CSSC[C@@H](C(=O)N[C@@H](CCCNC(=N)N)C(=O)N[C@@H](CCCNC(=N)N)C(N)=O)NC(=O)[C@H](C(C)C)NC(=O)[C@@H]2CCCN2C(=O)[C@H](CC(=O)O)NC(=O)[C@H](Cc2ccc(O)cc2)NC(=O)[C@H](CO)NC(=O)[C@H](C)NC1=O (Ac-RRC[X1]L[Bip]IASYDPVCRR-NH2; disulfide 3-14)	3.8		3.9		> 6.2	< 0.001
CC(=O)N[C@@H](CCCCN=[N+]=[N-])C(=O)N[C@@H](CCCNC(=N)N)C(=O)N[C@@H](CCCNC(=N)N)C(=O)N[C@H]1CSSC[C@@H](C(=O)N[C@@H](CCCNC(=N)N)C(=O)N[C@@H](CCCNC(=N)N)C(N)=O)NC(=O)[C@H](C(C)C)NC(=O)[C@@H]2CCCN2C(=O)[C@H](CC(=O)O)NC(=O)[C@H](Cc2ccc(O)cc2)NC(=O)[C@H](CO)NC(=O)[C@H](C)NC(=O)[C@H](Cc2ccc(-c3ccccc3)cc2)NC(=O)[C@H](CC(C)C)NC(=O)[C@@H]2[C@@H](c3ccccc3)CCN2C1=O (Ac-[Lys(N3)]RRC[Pro(3R-Ph)]L[Bip]ASYDPVCRR-NH2; disulfide 4-14)	6.2	0.148	6.8	1.49	> 6.2	< 0.001

Further lines, with some results ahead:

IC50 (GTPase KRas [2]) [µM]	EC50 (HeLa [3]) [µM]	IC50 (GTPase KRas [4]) [µM]	EC50 (HeLa [6]) [µM]	Compound	half-life [1] [h]	IC50 (GTPase KRas [5]) [µM]
2.7	0.199	19	7.32	CC[C@H](C)[C@@H]1NC(=O)[C@H](Cc2ccc(-c3ccccc3)cc2)NC(=O)[C@H](CC(C)C)NC(=O)[C@@H]2[C@H](c3ccccc3)CCN2C(=O)[C@@H](NC(=O)[C@H](CCCNC(=N)N)NC(=O)[C@H](CCCNC(=N)N)NC(=O)[C@H](CCCCN=[N+]=[N-])NC(C)=O)CSSC[C@@H](C(=O)N[C@@H](CCCNC(=N)N)C(=O)N[C@@H](CCCNC(=N)N)C(N)=O)NC(=O)[C@H](C(C)C)NC(=O)[C@@H]2CCCN2C(=O)[C@H](CC(=O)O)NC(=O)[C@H](Cc2ccc(O)cc2)NC(=O)[C@H](CO)NC1=O	> 6.2	< 0.001
3.3		33		CC[C@H](C)[C@@H]1NC(=O)[C@H](Cc2ccc(-c3ccccc3)cc2)NC(=O)[C@H](CC(C)C)NC(=O)[C@@H]2[C@@H](c3ccccc3)CCN2CC(=O)[C@@H](NC(=O)[C@H](CCCNC(=N)N)NC(=O)[C@H](CCCNC(=N)N)NC(C)=O)CSSC[C@@H](C(=O)N[C@@H](CCCNC(=N)N)C(=O)N[C@@H](CCCNC(=N)N)C(N)=O)NC(=O)[C@H](C(C)C)NC(=O)[C@@H]2CCCN2C(=O)[C@H](CC(=O)O)NC(=O)[C@H](Cc2ccc(O)cc2)NC(=O)[C@H](CO)NC1=O	> 6.2	< 0.001
